From PubChem
Only some compounds are listed: those with a hit (about 4.9% of all), similar ones and a draw of the others.
Lipid droplet = hepatic lipid droplet formation modulation | AID 1656 | inhibition, % at 6.5 µM | actives 0.4% (n = 240,000) | AML12 mouse hepatocytes, oleate lipid droplets, BODIPY imaging;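 active = lipid droplet intensity inhibited by at least 50%, with more than 500 cells counted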
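Material – mouse AML12 hepatocyte cell line, fixed after treatment · Compound dosing – one dose, 6.5 µM compound · Times – compound with oleate, overnight · Measured by – Image-based BODIPY and DAPI two-channel analysis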
HSF1 activator = increases HSF-1 driven luciferase reporter signal | NIH3T3-HGL HSF-1 luciferase reporter, MG132, 8 h; 100% = twice DMSO control signal | activation, % at 9 µM | actives 1.7% (n = 300,000);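 active = mean replicate activation of at least 50% with a set share of replicates each reaching 50%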;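 also: 0% = median of the neutral control wells and 100% = twice that signal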
CHT allo act = human CHT allosteric activation | Q9GZV3 | CHT-expressing cells, membrane potential dye, choline EC20; stronger effect = higher value; LV-AA mutant CHT in HEK293 cells | B-score at 10 µM | actives 0.49% (n = 310,000);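 active = initial fluorescence not abnormally high and integrated response B-score, plate-corrected, over 3 SD above library mean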
Target sequence (Q9GZV3 whole entry, looked up): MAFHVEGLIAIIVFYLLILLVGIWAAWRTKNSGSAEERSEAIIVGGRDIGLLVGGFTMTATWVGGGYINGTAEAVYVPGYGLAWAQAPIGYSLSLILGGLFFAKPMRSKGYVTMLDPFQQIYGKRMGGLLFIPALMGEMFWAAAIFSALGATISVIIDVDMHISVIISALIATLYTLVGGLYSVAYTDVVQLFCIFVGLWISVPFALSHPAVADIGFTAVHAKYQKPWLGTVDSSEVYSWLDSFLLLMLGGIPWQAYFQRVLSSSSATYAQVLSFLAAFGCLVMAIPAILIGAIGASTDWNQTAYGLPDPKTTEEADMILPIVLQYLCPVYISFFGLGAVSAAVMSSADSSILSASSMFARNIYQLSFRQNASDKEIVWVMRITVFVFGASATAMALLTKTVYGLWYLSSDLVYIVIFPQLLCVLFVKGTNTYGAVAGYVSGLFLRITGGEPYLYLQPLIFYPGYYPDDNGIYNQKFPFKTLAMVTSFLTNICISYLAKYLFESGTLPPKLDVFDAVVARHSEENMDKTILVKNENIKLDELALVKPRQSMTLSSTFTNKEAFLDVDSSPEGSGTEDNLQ
PHOSPHO1 block = inhibitors of human PHOSPHO1 phosphatase. recombinant PHOSPHO1, absorbance phosphatase assay. AID 1565. Q8TCT1. actives 1.1% (n = 290,000). inhibition, % at 13.3 µM; in the data active = inhibition above about 60%
CHT block = human CHT choline transport inhibition; Q9GZV3; B-score at 10 µM; actives 0.86% (n = 310,000); AID 488975; CHT-expressing cells, membrane potential dye, choline response; stronger effect = lower value;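 active = B-score over 3 SD under the library average, and starting fluorescence ratio not unusually high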;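 also: choline stimulus applied at its EC90 after an EC20 pre-addition; B-score computed on integrated fluorescence ratio after choline addition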
HSF1 inh = HSF1 inhibition. NIH3T3-HGL HSE-luciferase, MG132-induced, luminescence 8 h; stronger effect = lower value. activity change, negative = inhibition, % at 7.5 µM (by protocol). actives 0.77% (n = 300,000). AID 2098;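 active = more than half of replicate wells show activity change below -50%, luminescence cut by over half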;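 also: luciferase reports HSF-1 transcriptional activity via heat shock element; 0% = median of DMSO wells and -100% = zero luminescence signal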
Numbers without * were called inactive; i = inactive; · = no result given.

SMILES	Lipid droplet	HSF1 activator	CHT allo act	PHOSPHO1 block	CHT block	HSF1 inh
NC(=O)c1nsc(C(=O)N(c2ccc3c(c2)OCCO3)C(C(=O)NCC2CCCO2)c2ccc(F)cc2)c1N (configuration not stated)	-5.2	-53.5	i	-155.3	i	-53.7*
C[n+]1ccccc1/C=C/c1ccccc1Cl	·	2.0	i	-75.0	i	-4.3
COCCn1c(SCC(=O)c2cc(C)n(C)c2C)nc2ccccc2c1=O	-11.5	-77.2	i	15.0	i	-72.3*
CC(=O)c1ccc(N2CCN(C(=O)CCCn3c(=O)[nH]c4ccccc4c3=O)CC2)cc1	-1.8	-0.4	i	-3.9	i	-0.4
COc1cccc(OC)c1OCCNCC1COc2ccccc2O1 (configuration not stated)	·	52.9*	i	·	i	34.3
Cc1cc(C(=O)CN2CCC(C)CC2)c(C)n1-c1ccccc1F	5.8	-79.3	i	11.3	i	-72.8*
O=C(Nc1nc2c(s1)CCCC2)C1CCCN1C(=O)c1cccs1 (configuration not stated)	·	-10.9	i	94.9*	i	-10.9
COC(=O)Cn1c2ccc(OC)cc2c2nc(C)sc21	1.6	88.0*	i	-5.9	i	33.0
Cc1ccc(S(=O)(=O)CCN2CCN(c3ccccc3)CC2)cc1	9.3	119.7*	i	40.0	i	96.0
O=C(Nc1cc(C(F)(F)F)ccc1N1CCOCC1)c1cccnc1	9.7	-8.3	i	7.1	i	-9.5
CC(C)C1=NN2C(=N)CC(=O)N=C2S1	·	-17.2	i	31.5	i	-4.9
Nc1c(C(=O)NCCN2CCOCC2)c2nc3ccccc3nc2n1CCc1ccccc1	·	-14.8	i	6.0	i	6.1
C#CCOc1ccc(C2C3=C(CC(C)(C)CC3=O)N(CC(=O)O)C3=C2C(=O)CC(C)(C)C3)cc1OC	8.5	60.5*	i	24.1	i	31.2
CNC(=S)N/N=C/c1ccc(C(C)C)cc1	·	35.4	i	·	i	16.2
CCOC(=O)c1c(NC(=O)CN2CCCCC2)sc2c1CCCC2O (configuration not stated)	·	7.9	i	2.7	i	0.4
Cc1c(C)n(Cc2ccccc2)c2ncnc(NN)c12	-10.3	0.0	i	15.6	i	6.4
O=C(N/N=C/c1cn(-c2ccccc2)nc1-c1cccs1)c1ccncc1	16.3	26.5	i	2.5	i	9.8
Cc1ccc2nc(-c3ccc4c(c3)NC(=O)CO4)cn2c1	11.2	64.4*	i	-5.9	i	33.0
O=C(CSc1ncn[nH]1)N1CCCCC1	-14.9	-7.3	i	43.2	i	-7.1
O=C(NCCc1ccccc1)C(=O)c1cn(CC(=O)N2CCCC2)c2ccccc12	9.1	52.4*	i	24.0	i	17.8
N#Cc1ccccc1CSc1nnc(-c2ccncc2)o1	0.3	59.9*	i	32.6	i	25.0
COc1cc(NC2c3ccccc3C(=O)N2Cc2ccccc2Cl)cc(OC)c1OC (configuration not stated)	-3.5	-1.7	i	-0.5	i	3.0
Cc1ccc(-c2nc(NC(=O)c3nn(C)cc3[N+](=O)[O-])sc2C)cc1	-3.0	28.1	i	-1.3	i	8.2
CN(Cc1ccc2nonc2c1)Cc1nc(CC2CC2)no1	-37.1	-1.3	i	41.2	i	-1.0
CC1CCc2nc(NC(=O)c3ccco3)sc2C1 (configuration not stated)	-3.6	-27.3	i	-11.1	i	-21.5
SMILES	Lipid droplet	HSF1 activator	CHT allo act	PHOSPHO1 block	CHT block	HSF1 inh
CCOc1ccccc1/C=C/c1onc(C)c1S(=O)(=O)N1CCC(C(=O)N2CCCCCC2)CC1	-40.2	29.6	i	1.2	i	13.6
c1ccc(CSc2nnc(-c3cccs3)o2)cc1	·	10.7	i	21.2	i	15.0
CCCNC(=O)NCCC12CC3CC(CC(C3)C1)C2	-3.8	-19.7	i	0.6	i	2.4
CNS(=O)(=O)c1cccc(C(=O)OCc2cc(=O)oc3c(C)c(O)ccc23)c1	1.9	8.4	i	2.2	-6.33*	-3.3
Clc1ccc2nc(CSc3nnc4ccccn34)cn2c1	·	68.1*	i	60.3*	i	27.3
Fc1ccc(Nc2c(-c3ccco3)nc3ccccn23)cc1	-4.0	61.9*	i	-4.0	i	32.5
O=C(NNc1ncnc2ccccc12)c1cccc(Cl)c1	5.8	59.6*	i	33.4	i	20.9
O=C(Nc1ccc2c(c1)CCC2)c1cc2ccccc2o1	-2.8	62.8*	i	-6.5	i	26.4
CCOC(=O)c1c(C)nc(C)c(C(=O)OCC)c1-c1ccccc1	-18.9	15.2	i	-3.0	i	10.1
COc1ccc(C(=O)C2CCCN(S(=O)(=O)c3ccccc3F)C2)c(C)c1 (configuration not stated)	-2.5	-83.6	i	19.2	i	-77.3*
O=[N+]([O-])c1cnccc1NC1CCCCC1	-2.9	0.7	i	11.4	i	-4.4
CC(C)(CNC(=O)/C=C/c1ccc(F)cc1)CNC(=O)/C=C/c1ccc(F)cc1	-7.2	75.6*	i	-3.9	i	60.8
CCOC(=O)c1ccc(NC(=O)C2CCN(C(=O)c3ccc(OC)c(OC)c3)CC2)cc1	-5.1	-5.7	i	-22.9	i	-1.6
CC(C)(C)c1ccc(-c2nnc3sc(-c4ccccn4)nn23)cc1	·	-60.4	i	32.6	i	-53.0*
Oc1c(C(c2ccco2)N2CCOCC2)sc2ncnn12 (configuration not stated)	·	-7.5	i	90.4*	i	-5.7
CSc1nc2ccccc2n1CC(=O)Nc1ccccc1	·	16.6	i	23.0	i	-1.8
Cc1ccc(NC(=O)C2CCCN2S(=O)(=O)c2ccc3c(c2)n(C)c(=O)c(=O)n3C)cc1C (configuration not stated)	-0.5	-65.1	i	-11.1	i	-52.6*
Cc1ccc(NS(=O)(=O)c2ccc(C(=O)N3CC(C)OC(C)C3)cc2)cc1 (configuration not stated)	-23.0	-4.5	i	25.0	i	3.5
Clc1ccccc1-c1nnc2sc(C3COc4ccccc4O3)nn12 (configuration not stated)	9.9	·	i	80.2*	i	·
O=C(Nc1ccc(C(=O)Nc2ccccc2Cl)cc1)c1cccnc1	6.2	·	i	21.8	i	·
Cc1ccc(N2CC(O)(c3cccs3)[N+]3=C2CCCC3)cc1 (configuration not stated)	-18.8	3.1	i	60.9*	i	-3.7
O=C1CC(NNc2nc3ccccc3s2)C(=O)N1c1ccc(F)cc1 (configuration not stated)	5.8	41.0	i	28.1	i	32.0
COc1cc(C(=O)OCn2nnc3ccccc3c2=O)cc(OC)c1OC	7.7	-4.4	i	20.3	i	-0.8
Cc1c(/C=N/Nc2nc3ccccc3[nH]2)c2ccccc2n1C	26.3	331.9*	i	22.6	i	263.2
